Test results: PMC5987874 (The Journal of General Physiology, 2018)
Changes are numbered by the printed parent chain. Several values for one entry are separate records, joined by “and”; a condition that tells them apart may be missing. Equal values may be shown once. Read-outs that look alike come from different tables or passages of the source.

Experiments:
[1] = biological target: T1, human Hv1 H140A (H^2.40A) (Homo sapiens, UniProt Q96D96, H140A); details: ref Ramsey et al., 2006; cited from earlier work
T1 sequence (Q96D96 1-273 H140A): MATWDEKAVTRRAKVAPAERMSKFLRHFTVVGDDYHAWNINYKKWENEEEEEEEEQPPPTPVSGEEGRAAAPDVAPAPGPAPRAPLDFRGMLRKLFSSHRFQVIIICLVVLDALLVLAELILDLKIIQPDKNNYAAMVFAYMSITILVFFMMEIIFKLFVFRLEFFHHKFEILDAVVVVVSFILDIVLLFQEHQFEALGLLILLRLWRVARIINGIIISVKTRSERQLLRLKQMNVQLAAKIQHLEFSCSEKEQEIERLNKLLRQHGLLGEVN

human Hv1 E119H-H140A = biological target: T2, human Hv1 E119H-H140A (Homo sapiens, UniProt Q96D96, E119H/H140A); experiment: Whole-cell voltage clamp, Zn^2+ modulation of GAQ gating; type: cell-based
T2 sequence (Q96D96 1-273 E119H/H140A): T1 sequence (Q96D96 1-273 H140A) with E119H
Outline: (§1)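 Whole-cell patch clamp at ~21°C. Pipette and bath (mM): ~80 TMA-MeSO3, 100 Bis-Tris, 8 HCl, pH 6.5, 310–320 mOsm. ZnCl2 was diluted into bath solution and applied by gravity superfusion, at least 2 min per change. Test step voltage was set per construct from its V0.5. G_STEP = end-of-step current/(V−V_REV). Effect = 1 − G_Zn/G_control, fitted to the Hill equation. IC50 and nH are means ± SEM from separate cells. ΔpIC50 was tested by unpaired t test, P<0.05.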

[2] = biological target: T3, human Hv1 E119H (E^1.58H) (Homo sapiens, UniProt Q96D96, E119H); experiment: as above; type: cell-based
T3 sequence (Q96D96 1-273 E119H): T1 sequence (Q96D96 1-273 H140A) with E119H, A140H
Outline: as §1

human Hv1 D130H-H140A = biological target: T4, human Hv1 D130H-H140A (Homo sapiens, UniProt Q96D96, D130H/H140A); experiment: as above; type: cell-based
T4 sequence (Q96D96 1-273 D130H/H140A): T1 sequence (Q96D96 1-273 H140A) with D130H
Outline: as §1

human Hv1 D112H = biological target: T5, human Hv1 D112H (Homo sapiens, UniProt Q96D96, D112H); experiment: Whole-cell voltage clamp, Zn^2+ modulation of GAQ gating; type: cell-based
T5 sequence (Q96D96 1-273 D112H): T1 sequence (Q96D96 1-273 H140A) with D112H, A140H
Outline: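 Zn2+ effect was read from tail current, not end-of-step current. Whole-cell recording at ~21°C with pH 6.5 pipette and bath solutions (mM: ~80 TMA-MeSO3, 100 Bis-Tris, 8 HCl). ZnCl2 was diluted in bath solution and gravity-superfused, at least 2 min per change. Concentration–response was fitted to the Hill equation, with IC50 values from separate cells. ΔpIC50 was compared by unpaired Student's t test, P<0.05.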

[3] = biological target: T6, human Hv1 D130H (D^1.69H) (Homo sapiens, UniProt Q96D96, D130H); experiment: Whole-cell voltage clamp, Zn^2+ modulation of GAQ gating; type: cell-based
T6 sequence (Q96D96 1-273 D130H): T1 sequence (Q96D96 1-273 H140A) with D130H, A140H
Outline: as §1

[4] = VSTEP 120 mV, calculated as log (IC50)
[5] = read-out: IC50, fit of the mean data to a Hill function, Fig. 4C

For `[Cl-].[Cl-].[Zn+2]` [Zn^2+, ZnCl2], the “decrease of Zn^2+ potency by single mutation” value [1] is given as 10- to 30 fold, the “Mean ΔpIC50 = (pIC50_1 - pIC50_2)” value (human Hv1 E119H-H140A; E119H-H140A vs H140A) is given as 1.81 and the “nH, fit of the mean data to a Hill function” value (from here on “nH, fit of the mean data”) (human Hv1 E119H-H140A; Fig. 4A) is given as 1.2. It also gave a Hill value (human Hv1 E119H-H140A; VSTEP 120 mV) of 2.09, a pIC50 (human Hv1 E119H-H140A; [4]) of 6.23 and an IC50 (human Hv1 E119H-H140A; read-out: IC50, fit of the mean data to a Hill function, Fig. 4A) of 0.67 µM. For the same compound, the “Mean ΔpIC50 = (pIC50_1 - pIC50_2)” value ([2]; E119H vs WT) was 0.8 and 0.77, the “nH, fit of the mean data” value ([2]; Fig. 3C) was 0.9 and the Hill value ([2]; VSTEP 100 mV) was 1.08. For the same compound, the pIC50 ([2]; VSTEP 100 mV, calculated as log (IC50)) was 6.22, the IC50 ([2]; read-out: IC50, fit of the mean data to a Hill function, Fig. 3C) was 0.6 µM and the “Mean ΔpIC50 = (pIC50_1 - pIC50_2)” value (human Hv1 D130H-H140A; D130H-H140A vs H140A) was 0.01. For the same compound, the “nH, fit of the mean data” value (human Hv1 D130H-H140A; Fig. 4C) was 0.5, the Hill value (human Hv1 D130H-H140A; VSTEP 80 mV) was 0.58 and the pIC50 (human Hv1 D130H-H140A; VSTEP 80 mV, calculated as log (IC50)) was −4.42. The IC50 (human Hv1 D130H-H140A; [5]) was 39.7 µM, the IC50 (human Hv1 D130H-H140A; read-out: Mean IC50 @ VSTEP, VSTEP 80 mV, pH 6.5, mean of fits in separate cells) was 41.5 µM and the “Mean ΔpIC50 = (pIC50_1 - pIC50_2)” value (human Hv1 D112H; D112H vs WT) was −2.1. The Hill value (human Hv1 D112H; VSTEP 130 mV, determined from tail current) was 0.56, the pIC50 (human Hv1 D112H; VSTEP 130 mV, determined from tail current, calculated as log (IC50)) was −2.96 and the IC50 (human Hv1 D112H; read-out: Mean IC50 @ VSTEP, VSTEP 130 mV, pH 6.5, determined from tail current) was 1140 µM. For the same compound, the “Mean ΔpIC50 = (pIC50_1 - pIC50_2)” value ([3]; D130H vs WT) was 0.22, the “nH, fit of the mean data” value ([3]; Fig. 4C) was 0.7 and the Hill value ([3]; VSTEP 120 mV) was 0.95. It also gave a pIC50 [3, 4] of 5.67 and an IC50 [3, 5] of 2.4 µM.
